Laboratory results from ChEMBL document CHEMBL1124632 (J Med Chem, 1989).

Target: T1, 5-hydroxytryptamine receptor 1B (Rattus norvegicus, UniProt P28564)
Assay: (§1) Inhibitory activity against 5-hydroxytryptamine 1B receptor of rat striatal membrane homogenate using [3H]5-HT as the radioligand.

T1 sequence (P28564 whole entry): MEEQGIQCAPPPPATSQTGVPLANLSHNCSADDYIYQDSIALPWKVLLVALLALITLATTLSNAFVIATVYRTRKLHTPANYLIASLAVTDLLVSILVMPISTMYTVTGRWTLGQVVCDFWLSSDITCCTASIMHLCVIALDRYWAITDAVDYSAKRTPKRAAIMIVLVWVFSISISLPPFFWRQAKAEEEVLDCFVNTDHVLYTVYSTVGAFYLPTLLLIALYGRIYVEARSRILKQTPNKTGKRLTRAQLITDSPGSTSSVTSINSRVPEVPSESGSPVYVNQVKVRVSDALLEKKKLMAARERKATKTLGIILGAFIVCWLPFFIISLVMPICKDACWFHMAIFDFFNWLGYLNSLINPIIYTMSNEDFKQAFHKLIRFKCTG

Ki | Compound
1.1 µM | CCCCN(CC)CCOc1cccc2ccccc12
1.8 µM | CCCN(C)CCOc1cccc2ccccc12
5.65 µM | CCCCN(CCCC)CCCOc1cccc2ccccc12
9 µM | CCCCN(CCCC)CCOc1cccc2ccccc12
6.1 µM | CCCN(CCC)CCCOc1cccc2ccccc12

More lines, now with the values behind:

Compound | Ki
CN(C)CCCOc1ccccc1 | > 10 µM
CN(C)CCCCOc1cccc2ccccc12 | 1 µM
CN(C)CCCOc1cccc2ccccc12 | 1 µM
CNCCCOc1ccccc1 | 3.1 µM
CN(C)CCOc1cccc2ccccc12 | 1.5 µM
CN(C)CCCNc1ccccc1 | > 10 µM
COc1ccccc1OCCCN(C)C | > 10 µM
CCCN(CCC)CCCOc1ccccc1 | > 10 µM
CN(C)CCCOc1ccccc1O | > 10 µM

Target: T2, 5-hydroxytryptamine receptor 1A (Rattus norvegicus, UniProt P19327)
T2 sequence (P19327 whole entry): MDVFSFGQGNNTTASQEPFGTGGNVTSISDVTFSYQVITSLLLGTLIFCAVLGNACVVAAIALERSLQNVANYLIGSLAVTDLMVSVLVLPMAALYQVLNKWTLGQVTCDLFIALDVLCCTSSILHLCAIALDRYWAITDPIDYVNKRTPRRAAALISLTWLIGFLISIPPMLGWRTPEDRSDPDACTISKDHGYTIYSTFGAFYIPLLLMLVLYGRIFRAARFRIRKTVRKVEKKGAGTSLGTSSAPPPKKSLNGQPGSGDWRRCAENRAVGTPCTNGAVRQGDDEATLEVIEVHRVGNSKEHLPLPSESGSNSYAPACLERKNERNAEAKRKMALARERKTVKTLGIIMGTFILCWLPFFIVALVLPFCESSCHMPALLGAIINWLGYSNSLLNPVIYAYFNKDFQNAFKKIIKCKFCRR
Assay: (§2) Inhibitory activity against 5-hydroxytryptamine 1A receptor of rat hippocampal tissue using [3H]OH-DPAT as radioligand.

Ki | Compound
0.039 µM | CCCCN(CC)CCOc1cccc2ccccc12
0.045 µM | CCCN(C)CCOc1cccc2ccccc12
0.225 µM | CCCCN(CCCC)CCCOc1cccc2ccccc12
0.15 µM | CCCCN(CCCC)CCOc1cccc2ccccc12
0.45 µM | CCCN(CCC)CCCOc1cccc2ccccc12

Continued, molecule first:

Compound | Ki
CN(C)CCCOc1ccccc1 | 4.85 µM
CN(C)CCCCOc1cccc2ccccc12 | 0.4 µM
CN(C)CCCOc1cccc2ccccc12 | 0.345 µM
CNCCCOc1ccccc1 | 3.3 µM
CN(C)CCOc1cccc2ccccc12 | 0.08 µM
CN(C)CCCNc1ccccc1 | > 25 µM
CN(CCOc1cccc2ccccc12)Cc1ccccc1 | 0.095 µM
COc1ccccc1OCCCN(C)C | 3 µM
CCCN(CCC)CCCOc1ccccc1 | 2.75 µM
CN(C)CCCOc1ccccc1O | 4.9 µM
NCCOc1cccc2ccccc12 | 0.06 µM

Target: T2, 5-hydroxytryptamine receptor 1A
Assay: as §2
Format: tissue-based, Hippocampus
Outline: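 Rat hippocampal membranes (4 mg wet weight), washed and preincubated 15 min at 37 °C, in 50 mM Tris HCl with 0.5 mM Na₂EDTA, 10 mM MgSO₄, 10 μM pargyline and 0.1% ascorbate. 0.1 nM [³H]8-OH-DPAT, 1 μM 8-OH-DPAT for nonspecific binding. Eleven competitor concentrations, at least triplicate. Incubated 30 min at 37 °C, then filtered over glass fiber. Ki reported.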

Ki | Compound
3.53 µM | CCCCN(CC)CCC(=O)c1cccc2ccccc12
0.3 µM | CCCCN(CC)CCCc1cccc2ccccc12

The remaining lines, values behind:

Compound | Ki
CN(C)Cc1cccc2ccccc12 | 3.42 µM
CCCN(CCC)CC(O)COc1cccc2ccccc12 (centres undefined) | 1.32 µM
CCCCN(CC)CCCC1CCCc2ccccc21 (centres undefined) | 0.54 µM
CN(C)CCCCc1ccccc1 | 5 µM

Target: T1, 5-hydroxytryptamine receptor 1B
Assay: as §1
Outline: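 Competition binding on washed rat striatal membrane homogenate (8 mg) with 2.0 nM [³H]5-HT. 10⁻⁷ M 8-OH-DPAT and mesulergine block 5-HT1A and 5-HT1C sites; 10⁻⁶ M 5-HT defines nonspecific binding. Buffer: 50 mM Tris HCl, EDTA, MgSO₄, 10 μM pargyline, 0.1% ascorbate. Eleven concentrations, at least triplicate. 37 °C for 30 min, then glass-fiber filtration. Ki given.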

Ki | Compound
8 µM | CCCN(CCC)CC(O)COc1cccc2ccccc12 (centres undefined)
> 10 µM | CN(C)CCCCc1ccccc1

Target: Adrenergic receptor beta (Rattus norvegicus, UniProt P18090+P10608+P26255)
Assay: Inhibitory activity against beta adrenergic receptor of rat frontal cortex homogenate using (1.0 nM) [3H]- dihydroalprenolol
Format: tissue-based

Ki | Compound
5 µM | CCCCN(CC)CCOc1cccc2ccccc12
5.3 µM | CCCN(C)CCOc1cccc2ccccc12
8.3 µM | CCCCN(CCCC)CCCOc1cccc2ccccc12
> 10 µM | CCCCN(CCCC)CCOc1cccc2ccccc12

More lines, now with the values behind:

Compound | Ki
CN(C)CCCOc1cccc2ccccc12 | 2.4 µM
CN(C)CCOc1cccc2ccccc12 | 4.5 µM
